Results taken from ChEMBL document CHEMBL4130501 (Eur J Med Chem, 2017).
Calls of active or inactive are those of the source. The calls are words filed in the database; no cut-off is given here.

What was measured:
Cholinesterase [1] = biological target: T1, Cholinesterase (Homo sapiens, UniProt P06276); assay: Inhibition of BuChE (unknown origin) at 500 nM pre-incubated for 20 mins before S-Butyrylthiocholine iodide substrate addition by Ellman reagent based spectrophotometry
How it was run: (§1)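 Cholinesterase inhibition was tested with the compound at 500 nM and reported as percent inhibition, mean ± SEM.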

[2] = Inhibition of AChE (unknown origin) at 500 nM pre-incubated for 20 mins before acetylthiocholine iodide substrate addition by Ellman reagent based spectrophotometry; conditions: Homo sapiens; how it was run: as §1
Cholinesterase [3] = biological target: T1, Cholinesterase; assay: Inhibition of BuChE (unknown origin) pre-incubated for 20 mins before S-Butyrylthiocholine iodide substrate addition by Ellman reagent based spectrophotometry
[4] = biological target: Amyloid-beta precursor protein (Homo sapiens) (UniProt P05067); assay: Inhibition of self-induced amyloid beta (1 to 42) (unknown origin) aggregation at 10 uM after 24 hrs by thioflavin T-based fluorometric assay relative to control
Chain of Amyloid-beta precursor protein (Homo sapiens) (P05067 whole entry): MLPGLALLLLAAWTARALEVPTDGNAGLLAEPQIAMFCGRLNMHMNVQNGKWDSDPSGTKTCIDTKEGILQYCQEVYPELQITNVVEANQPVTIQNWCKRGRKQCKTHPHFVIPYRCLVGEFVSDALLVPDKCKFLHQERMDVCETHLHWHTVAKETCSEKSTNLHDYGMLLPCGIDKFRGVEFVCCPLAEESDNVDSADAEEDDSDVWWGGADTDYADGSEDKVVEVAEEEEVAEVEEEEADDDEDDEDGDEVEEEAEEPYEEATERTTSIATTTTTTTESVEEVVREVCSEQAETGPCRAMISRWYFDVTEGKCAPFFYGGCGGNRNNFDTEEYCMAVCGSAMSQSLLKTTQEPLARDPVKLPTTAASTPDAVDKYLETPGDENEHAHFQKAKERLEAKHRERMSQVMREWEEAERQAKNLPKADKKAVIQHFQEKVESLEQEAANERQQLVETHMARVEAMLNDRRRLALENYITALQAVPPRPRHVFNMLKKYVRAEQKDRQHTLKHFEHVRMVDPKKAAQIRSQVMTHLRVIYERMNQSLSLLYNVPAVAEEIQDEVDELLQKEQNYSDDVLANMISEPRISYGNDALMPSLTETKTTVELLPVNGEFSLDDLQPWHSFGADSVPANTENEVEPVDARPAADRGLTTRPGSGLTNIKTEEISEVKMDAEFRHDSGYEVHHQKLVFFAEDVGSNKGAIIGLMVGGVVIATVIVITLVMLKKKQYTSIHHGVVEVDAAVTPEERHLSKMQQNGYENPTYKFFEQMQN
How it was run: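 Self-mediated Aβ1-42 aggregation was followed by thioflavin-T fluorescence with 10 µM inhibitor present. Percent inhibition was reported as mean ± SEM.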

[5] = Antioxidant activity assessed as DPPH radical scavenging activity incubated for 60 mins under dark condition by spectrophotometry; assay type: functional
How it was run: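 DPPH radical scavenging was measured, and the IC50 was taken as the compound concentration giving 50% scavenging.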

[6] = Permeability at 100 ug/ml incubated for 10 hrs by PAMPA method; assay type: ADME; conditions: read-out: Peff
How it was run: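 Passive BBB permeation was measured by PAMPA-BBB through an artificial lipid membrane, with Pe given in 10^-6 cm s^-1. Classification: Pe > 4.7 is CNS+, 4.7 to 1.8 is uncertain, and Pe < 1.8 is CNS−.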

[7] = Metal chelating activity against Cupric ions assessed as induction of isosbestic shift of maximum absorption upon addition of CuCl2 at 10 uM incubated for 30 mins UV-Vis spectrophotometry
HT-22 [8] = assay: Cytotoxicity in mouse HT22 cells assessed as reduction in cell viability at 100 uM incubated for 24 hrs by MTT assay; assay type: cell-based; conditions: ht-22, 24 h
How it was run: (§2)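 Mouse HT22 cells were exposed to compounds at 30, 50 and 100 µM for 24 h. Viability was read by colorimetric MTT assay and compared with untreated control cells (n = 3).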

HT-22 [9] = assay: Neuroprotective activity against glutamate-induced cytotoxicity in mouse HT22 cells assessed as increase cell viability at 3 to 30 uM pre-incubated for 30 mins before glutamate stimulation for 24 hrs by MTT assay; assay type: functional, cell-based
How it was run: (§3)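 HT22 cells were pretreated for 30 min with compounds at 3, 10 or 30 µM, then exposed to […] glutamate for 24 h. Viability was read by MTT (n = 3) and compared against the glutamate-only group and the control.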

HT-22 [10] = assay: Cytotoxicity in mouse HT22 cells assessed as reduction in cell viability at 30 uM incubated for 24 hrs by MTT assay; assay type: cell-based; conditions: ht-22, 24 h; how it was run: as §2
HT-22 [11] = assay: Neuroprotective activity against glutamate-induced cytotoxicity in mouse HT22 cells assessed as increase cell viability at 10 uM pre-incubated for 30 mins before glutamate stimulation for 24 hrs by MTT assay; assay type: functional, cell-based; how it was run: as §3
HT-22 [12] = assay: Cytotoxicity in mouse HT22 cells assessed as reduction in cell viability at 30 to 100 uM incubated for 24 hrs by MTT assay; assay type: cell-based; conditions: ht-22, 24 h; how it was run: as §2
HT-22 [13] = assay: Neuroprotective activity against glutamate-induced cytotoxicity in mouse HT22 cells assessed as increase cell viability at 30 uM pre-incubated for 30 mins before glutamate stimulation for 24 hrs by MTT assay; assay type: functional, cell-based; how it was run: as §3

T1 sequence (P06276 whole entry): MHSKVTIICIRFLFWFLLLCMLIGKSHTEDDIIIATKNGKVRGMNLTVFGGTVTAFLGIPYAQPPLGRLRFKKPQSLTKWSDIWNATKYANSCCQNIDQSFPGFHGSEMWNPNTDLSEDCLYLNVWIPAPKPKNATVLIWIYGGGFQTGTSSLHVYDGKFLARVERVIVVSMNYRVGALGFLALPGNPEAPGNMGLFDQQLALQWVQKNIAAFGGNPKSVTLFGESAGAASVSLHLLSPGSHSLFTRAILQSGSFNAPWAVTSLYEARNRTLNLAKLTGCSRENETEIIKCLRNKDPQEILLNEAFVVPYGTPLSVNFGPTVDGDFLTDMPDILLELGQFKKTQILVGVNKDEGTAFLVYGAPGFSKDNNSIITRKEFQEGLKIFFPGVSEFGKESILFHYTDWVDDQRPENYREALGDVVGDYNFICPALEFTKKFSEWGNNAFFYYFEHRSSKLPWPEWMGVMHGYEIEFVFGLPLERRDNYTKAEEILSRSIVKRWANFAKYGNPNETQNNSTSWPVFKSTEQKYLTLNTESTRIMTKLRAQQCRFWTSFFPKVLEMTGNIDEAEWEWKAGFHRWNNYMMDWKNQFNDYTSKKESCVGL

| SMILES | inhibition (Cholinesterase [1]) | inhibition [2] | IC50 (Cholinesterase [3]) | inhibition [4] | IC50 [5] | Papp at 10 h, 100 ug/ml [6] | Activity [7] | Activity (HT-22 [8]) | Activity (HT-22 [9]) | Activity (HT-22 [10]) | Activity (HT-22 [11]) | Activity (HT-22 [12]) | Activity (HT-22 [13]) |
| --- | --- | --- | --- | --- | --- | --- | --- | --- | --- | --- | --- | --- | --- |
| CCN(C)C(=O)Oc1cccc(CCNC(=O)c2cc(O)c(O)c(O)c2)c1 | 58.8% | 3.48% | 0.452 µM | 27.1% | 11.7 µM | 5.14 ×10⁻⁶ cm/s | Active | Toxic | inactive |  |  |  |  |
| CCN(C)C(=O)Oc1cccc(CNC(=O)c2cc(=O)c3ccccc3o2)c1 | 37.1% | 12.7% | 0.65 µM | 55.2% | > 100 µM |  |  |  |  | Toxic | Active |  |  |
| CCN(C)C(=O)Oc1cccc(CNC(=O)c2cc(O)c(O)c(O)c2)c1 | 2.39% | 5.53% |  | 51.8% | 12.9 µM | 4.86 ×10⁻⁶ cm/s | Active |  |  |  |  | Non-Toxic | Active |
| CCN(C)C(=O)Oc1cccc(NC(=O)CCCCC2CCSS2)c1 (stereo unspecified) | 77.4% | 0.51% | 0.356 µM | 46.3% | 4.53 µM | 10.3 ×10⁻⁶ cm/s | Active |  |  |  |  | Non-Toxic | inactive |
| CCN(C)C(=O)Oc1cccc(NC(=O)c2cc(=O)c3ccccc3o2)c1 | 53.8% | 9.03% | 0.507 µM | 63.8% | > 100 µM |  |  |  | inactive |  |  | Toxic |  |
| CCN(C)C(=O)Oc1cccc(CCNC(=O)CCCCC2CCSS2)c1 (stereo unspecified) | 76.7% | -1.48% | 0.34 µM | 49.8% | 4.88 µM | 12.1 ×10⁻⁶ cm/s |  |  |  |  |  | Non-Toxic | inactive |
| Cc1c(C)c2c(c(C)c1O)CCC(C)(C(=O)O)O2 (stereo unspecified) [TROLOX] |  |  |  |  | 23.5 µM |  |  |  |  |  |  |  |  |
| CCN(C)C(=O)Oc1cccc([C@H](C)N(C)C)c1 [RIVASTIGMINE] | 30.1% | 1.92% |  |  |  | 16.3 ×10⁻⁶ cm/s |  |  |  |  |  |  |  |
| CCN(C)C(=O)Oc1cccc(CCNC(=O)c2cc(=O)c3ccccc3o2)c1 | 49.1% | 22.1% | 0.511 µM | 67.4% | > 100 µM |  |  |  | inactive |  |  | Toxic |  |
| CCN(C)C(=O)Oc1cccc(CNC(=O)CCCCC2CCSS2)c1 (stereo unspecified) | 77.3% | 3.66% | 0.378 µM | 51.8% | 4.3 µM | 27.8 ×10⁻⁶ cm/s | Active |  |  |  |  | Non-Toxic | inactive |
| CCN(C)C(=O)Oc1cccc(NC(=O)c2cc(O)c(O)c(O)c2)c1 | 7.98% | 23.6% |  | 47.3% | 10.6 µM | 3.08 ×10⁻⁶ cm/s | Active | Toxic |  |  | Active |  |  |
